# Calls of active or inactive are those of the source. The calls are words filed in the database; no cut-off is given here.
# Columns and labels:
# Homo sapiens = organism: Homo sapiens; experiment: Selectivity ratio of IC50 for human SGLT1 to IC50 for human SGLT2
# [1] = molecular target: T1, Sodium/glucose cotransporter 2 (Homo sapiens, UniProt P31639); experiment: Inhibition of human SGLT2 expressed in CHO cells assessed as [14C]-methyl-alpha-D-glucopyranoside accumulation; format: cell-based
# T1 sequence (P31639 whole entry): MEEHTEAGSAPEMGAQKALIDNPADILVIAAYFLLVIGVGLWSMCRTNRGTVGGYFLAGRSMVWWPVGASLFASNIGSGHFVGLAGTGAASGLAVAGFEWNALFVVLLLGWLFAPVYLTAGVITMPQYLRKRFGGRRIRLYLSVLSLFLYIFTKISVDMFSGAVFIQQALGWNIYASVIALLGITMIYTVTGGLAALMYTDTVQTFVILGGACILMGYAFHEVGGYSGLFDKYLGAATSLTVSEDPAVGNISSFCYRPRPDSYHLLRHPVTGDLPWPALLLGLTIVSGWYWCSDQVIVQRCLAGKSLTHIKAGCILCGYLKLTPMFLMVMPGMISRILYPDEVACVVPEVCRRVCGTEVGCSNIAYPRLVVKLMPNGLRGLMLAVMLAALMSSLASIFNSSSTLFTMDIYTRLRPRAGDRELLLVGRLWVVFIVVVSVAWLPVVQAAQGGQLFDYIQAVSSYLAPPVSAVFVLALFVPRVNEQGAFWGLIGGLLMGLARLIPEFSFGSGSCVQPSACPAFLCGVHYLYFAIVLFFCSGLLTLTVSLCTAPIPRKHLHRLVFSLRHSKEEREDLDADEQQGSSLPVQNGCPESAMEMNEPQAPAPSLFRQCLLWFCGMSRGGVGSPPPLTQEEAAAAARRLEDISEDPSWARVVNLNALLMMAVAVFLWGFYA
# [2] = AUC (0 to infinity) in Sprague-Dawley rat at 1 mg/kg, iv; format: ADME, organism-based; design: time infinity, dose 1 mg/kg, route intravenous; conditions: plasma
# Method in brief: (§1)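 Male Sprague–Dawley rats, bought at 5–7 weeks of age. A single 1.0 mg/kg intravenous dose or a single 3 mg/kg oral dose was given. Plasma pharmacokinetic parameters were derived: T1/2, CLtot, Vdss, Cmax, Tmax, AUC(0–inf) and oral bioavailability F.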
# [3] = Ratio of drug level in kidney to plasma in Sprague-Dawley rat at 1 mg/kg, iv and 3 mg/kg, po; format: ADME, organism-based
# Method in brief: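 Male Sprague–Dawley rats received a single 1.0 mg/kg iv or a single 3 mg/kg oral dose. Drug concentration in kidney was compared with that in plasma.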
# [4] = Tmax in Sprague-Dawley rat at 3 mg/kg, po; format: ADME, organism-based; design: dose 3 mg/kg, route oral; conditions: in vivo; method in brief: as §1
# Mus musculus [5] = experiment: Antihyperglycemic activity in KK/Ay type-2 diabetic mouse model assessed as increase in urinary glucose excretion at => 0.3 mg/kg, po measured over 12 hrs; format: functional, organism-based; design: dose 0.3 mg/kg; conditions: Urine
# [6] = Cmax in Sprague-Dawley rat at 3 mg/kg, po; format: ADME, organism-based; design: dose 3 mg/kg, route oral; conditions: in vivo; method in brief: as §1
# [7] = Oral bioavailability in Sprague-Dawley rat at 3 mg/kg; format: ADME, organism-based; conditions: in vivo; method in brief: as §1
# [8] = Half life in Sprague-Dawley rat at 3 mg/kg, po; format: ADME, organism-based; design: dose 3 mg/kg, route oral; conditions: in vivo; method in brief: as §1
# [9] = Half life in Sprague-Dawley rat at 1 mg/kg, iv; format: ADME, organism-based; design: dose 1 mg/kg, route intravenous; conditions: in vivo; method in brief: as §1
# Rattus norvegicus [10] = experiment: Antihyperglycemic activity in streptozotocin-induced type-1 diabetes mellitus rat model assessed as reduction of blood glucose level at 0.1 to 3 mg/kg, po measured for 8 hrs
# Mus musculus [11] = experiment: Antihyperglycemic activity in po dosed KK/Ay type-2 diabetic mouse model assessed as increase in urinary glucose excretion measured over 24 hrs; format: functional, organism-based; conditions: Urine
# Rattus norvegicus [12] = experiment: Volume of distribution at steady state in Sprague-Dawley rat at 1 mg/kg, iv; format: ADME, organism-based; design: dose 1 mg/kg, route intravenous; conditions: in vivo; method in brief: as §1
# Mus musculus [13] = experiment: Antihyperglycemic activity in KK/Ay type-2 diabetic mouse model assessed as reduction of blood glucose level at 3 mg/kg, po measured for 8 hrs relative to vehicle-treated control; format: functional; design: scale not given: the % may be the effect or the level left
# Method in brief: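 KK/Ay mice in the fed condition were given a single oral dose (0.1–3 mg/kg). Blood glucose was followed over time, and suppression of glucose AUC was calculated relative to vehicle. Mean ± SEM, 6 animals per group.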
SMILES,Ratio IC50 (Homo sapiens),IC50 [1],other results
OC[C@H]1O[C@@H](c2cc(Cc3cc4cccccc-4c3)ccc2Cl)[C@H](O)[C@@H](O)[C@@H]1O,200,70 nM,–
OC[C@H]1O[C@@H](c2cccc(Cc3cc4cccccc-4c3)c2)[C@H](O)[C@@H](O)[C@@H]1O,590,–,–
OC[C@H]1O[C@@H](c2ccc(Cl)c(Cc3cc4cccccc-4c3)c2)[C@H](O)[C@@H](O)[C@@H]1O,140,7.9 nM,–
COc1ccc(Cc2cc3cccccc-3c2)cc1[C@@H]1O[C@H](CO)[C@@H](O)[C@H](O)[C@H]1O,2100,–,–
OC[C@H]1O[C@@H](c2cc(Cc3cc4cccccc-4c3)ccc2F)[C@H](O)[C@@H](O)[C@@H]1O,123,39 nM,–
OC[C@H]1O[C@@H](c2cc(Cc3cc4cccccc-4c3)ccc2O)[C@H](O)[C@@H](O)[C@@H]1O [YM-543 FREE ACID],280,–,AUC(0-inf) [2]: 403 ng·h/mL; Kp [3]: 23; Tmax [4]: 30 min; Activity (Mus musculus [5]): Active; Cmax [6]: 101 ng/mL; bioavailability [7]: 29%; half-life [8]: 78 min; half-life [9]: 54 min; Activity (Rattus norvegicus [10]): Active; Activity (Mus musculus [11]): Dose-dependent effect; Vdss (Rattus norvegicus [12]): 3.36 L/kg; Activity (Mus musculus [13]): 56%
OC[C@H]1O[C@@H](c2cccc(Cc3ccc4cccc-4cc3)c2)[C@H](O)[C@@H](O)[C@@H]1O,230,–,–
CCc1c(Cc2cccc([C@@H]3O[C@H](CO)[C@@H](O)[C@H](O)[C@H]3O)c2)cc2cccccc1-2,> 1.9,5200 nM,–
COc1ccc([C@@H]2O[C@H](CO)[C@@H](O)[C@H](O)[C@H]2O)cc1Cc1cc2cccccc-2c1,35,17 nM,–
CC(=O)c1c(Cc2cccc([C@@H]3O[C@H](CO)[C@@H](O)[C@H](O)[C@H]3O)c2)cc2cccccc1-2,> 0.8,12000 nM,–
Cc1cc(Cc2cccc([C@@H]3O[C@H](CO)[C@@H](O)[C@H](O)[C@H]3O)c2)c2cccccc1-2,–,44000 nM,–
OC[C@H]1O[C@@H](c2ccc(F)c(Cc3cc4cccccc-4c3)c2)[C@H](O)[C@@H](O)[C@@H]1O,610,14 nM,–
OC[C@H]1O[C@@H](c2cccc(Cc3cc4cccccc-4c3Cc3ccccc3)c2)[C@H](O)[C@@H](O)[C@@H]1O,> 10,970 nM,–
